Measurements from ChEMBL document CHEMBL1129660, “Studies on 6-aminoquinolones: synthesis and antibacterial evaluation of 6-amino-8-methylquinolones” (J Med Chem, 1996).
Values after ≈ are worked out from the molar mass of the structure shown.

System: Pseudomonas aeruginosa
Test: Antibacterial activity tested against P. ae (Pseudomonas aeruginosa) ATCC 9027
Assay type: functional
How it was run: (§1)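 MICs (µg/mL) determined by conventional agar dilution against a panel of eight Gram-negative and five Gram-positive reference strains.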
Work on Cc1c(N2CCC(C)CC2)c(N)cc2c(=O)c(C(=O)O)cn(C3CC3)c12 yielded an MIC of 1 µg/mL (≈ 2.81 µM). Compound Cc1c(N2CCOCC2)c(N)cc2c(=O)c(C(=O)O)cn(C3CC3)c12 has an MIC of 1 µg/mL (≈ 2.91 µM).

System: Staphylococcus aureus
Test: Antibacterial activity tested against Staphylococcus aureus; Range is 0.06-0.13 ug/mL
Assay type: functional
Compound Cc1c(N2CCOCC2)c(N)cc2c(=O)c(C(=O)O)cn(C3CC3)c12 has an MIC of 0.06 µg/mL (≈ 0.175 µM).

System: Enterococcus faecium
Test: Antibacterial activity tested against Enterococcus faecium; Range is 0.5-2 ug/mL
Assay type: functional
Cc1c(N2CCOCC2)c(N)cc2c(=O)c(C(=O)O)cn(C3CC3)c12 gave an MIC of 0.5 µg/mL (≈ 1.46 µM).

System: Escherichia coli
Test: Antibacterial activity tested against Escherichia coli ATCC 8739
Assay type: functional
How it was run: as §1
Work on Cc1c(N2CCC(C)CC2)c(N)cc2c(=O)c(C(=O)O)cn(C3CC3)c12 yielded an MIC of 0.03 µg/mL (≈ 0.0844 µM). For Cc1c(N2CCOCC2)c(N)cc2c(=O)c(C(=O)O)cn(C3CC3)c12, the MIC was 0.03 µg/mL (≈ 0.0874 µM).

System: Staphylococcus aureus
Test: Antibacterial activity against Staphylococcus aureus MPR 5
Assay type: functional
How it was run: as §1
Cc1c(N2CCC(C)CC2)c(N)cc2c(=O)c(C(=O)O)cn(C3CC3)c12 gave an MIC of 0.06 µg/mL (≈ 0.169 µM). Compound Cc1c(N2CCOCC2)c(N)cc2c(=O)c(C(=O)O)cn(C3CC3)c12 has an MIC of 0.125 µg/mL (≈ 0.364 µM).

System: Staphylococcus aureus
Test: Antibacterial activity tested against Staphylococcus aureus; Range is 0.016-0.13 ug/mL
Assay type: functional
For Cc1c(N2CCC(C)CC2)c(N)cc2c(=O)c(C(=O)O)cn(C3CC3)c12, the MIC was 0.016 µg/mL (≈ 0.045 µM).

System: Enterobacter cloacae
Test: Antibacterial activity tested against Enterobacter cloacae OMNFI 174
Assay type: functional
Cc1c(N2CCC(C)CC2)c(N)cc2c(=O)c(C(=O)O)cn(C3CC3)c12 showed an MIC of 0.5 µg/mL (≈ 1.41 µM). For Cc1c(N2CCOCC2)c(N)cc2c(=O)c(C(=O)O)cn(C3CC3)c12, the MIC was 0.125 µg/mL (≈ 0.364 µM).

System: Proteus vulgaris
Test: Antibacterial activity tested against Proteus vulgaris CNUR 5
Assay type: functional
How it was run: as §1
In the case of Cc1c(N2CCC(C)CC2)c(N)cc2c(=O)c(C(=O)O)cn(C3CC3)c12, the MIC is reported as 8 µg/mL (≈ 22.5 µM). Cc1c(N2CCOCC2)c(N)cc2c(=O)c(C(=O)O)cn(C3CC3)c12 showed an MIC of 8 µg/mL (≈ 23.3 µM).

System: Staphylococcus aureus
Test: Antibacterial activity against Staphylococcus aureus ATCC 6538
Assay type: functional
How it was run: as §1
Cc1c(N2CCC(C)CC2)c(N)cc2c(=O)c(C(=O)O)cn(C3CC3)c12 gave an MIC of 0.06 µg/mL (≈ 0.169 µM). For Cc1c(N2CCOCC2)c(N)cc2c(=O)c(C(=O)O)cn(C3CC3)c12, the MIC was 0.125 µg/mL (≈ 0.364 µM).

System: Enterococcus faecalis
Test: Antibacterial activity tested against Enterococcus faecalis; Range is 0.25-0.5 ug/mL
Assay type: functional
For Cc1c(N2CCOCC2)c(N)cc2c(=O)c(C(=O)O)cn(C3CC3)c12, the MIC was 0.25 µg/mL (≈ 0.728 µM).

System: Bacteria
Test: Geometric mean of antibacterial activity (Gram +ve bacteria) of the compound
Assay type: functional
How it was run: (§2)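 Geometric means calculated from agar-dilution MICs (µg/mL), taken separately across the five Gram-positive and the eight Gram-negative panel strains.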
Work on Cc1c(N2CCC(C)CC2)c(N)cc2c(=O)c(C(=O)O)cn(C3CC3)c12 yielded a Geometric mean of 0.122. Cc1c(N2CCOCC2)c(N)cc2c(=O)c(C(=O)O)cn(C3CC3)c12 gave a Geometric mean of 0.218.

System: Providencia stuartii
Test: Antibacterial activity tested against Providencia stuartii CNUR 5
Assay type: functional
How it was run: as §1
Cc1c(N2CCC(C)CC2)c(N)cc2c(=O)c(C(=O)O)cn(C3CC3)c12 gave an MIC of 0.5 µg/mL (≈ 1.41 µM). Compound Cc1c(N2CCOCC2)c(N)cc2c(=O)c(C(=O)O)cn(C3CC3)c12 has an MIC of 0.5 µg/mL (≈ 1.46 µM).

System: Escherichia coli
Test: Inhibitory activity against gyrase supercoiling activity from Escherichia coli
Assay type: functional
How it was run: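 Inhibition of DNA gyrase supercoiling activity, by a previously described protocol with slight modifications. IC50 derived by densitometric quantification of the supercoiled DNA peak in an agarose gel.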
Cc1c(N2CCC(C)CC2)c(N)cc2c(=O)c(C(=O)O)cn(C3CC3)c12 showed an IC50 of 5.86 µg/mL (≈ 16.5 µM). For Cc1c(N2CCOCC2)c(N)cc2c(=O)c(C(=O)O)cn(C3CC3)c12, the IC50 was 5.64 µg/mL (≈ 16.4 µM).

System: Streptococcus pneumoniae
Test: Antibacterial activity tested against Streptococcus pneumoniae; Range is 1-2 ug/mL
Assay type: functional
Work on Cc1c(N2CCC(C)CC2)c(N)cc2c(=O)c(C(=O)O)cn(C3CC3)c12 yielded an MIC of 1 µg/mL (≈ 2.81 µM). Cc1c(N2CCOCC2)c(N)cc2c(=O)c(C(=O)O)cn(C3CC3)c12 gave an MIC of 1 µg/mL (≈ 2.91 µM).

System: Enterococcus faecium
Test: Antibacterial activity tested against Enterococcus faecium; Range is 0.13-2 ug/mL
Assay type: functional
Cc1c(N2CCC(C)CC2)c(N)cc2c(=O)c(C(=O)O)cn(C3CC3)c12 showed an MIC of 0.13 µg/mL (≈ 0.366 µM).

System: Klebsiella pneumoniae
Test: Antibacterial activity tested against Klebsiella pneumoniae (Klebsiella pneumoniae) ATCC 10031
Assay type: functional
How it was run: as §1
In the case of Cc1c(N2CCC(C)CC2)c(N)cc2c(=O)c(C(=O)O)cn(C3CC3)c12, the MIC is reported as 0.03 µg/mL (≈ 0.0844 µM). Cc1c(N2CCOCC2)c(N)cc2c(=O)c(C(=O)O)cn(C3CC3)c12 showed an MIC of 0.03 µg/mL (≈ 0.0874 µM).

System: Enterococcus faecalis
Test: Antibacterial activity tested against Enterococcus faecalis; Range is 0.13-0.25 ug/mL
Assay type: functional
With Cc1c(N2CCC(C)CC2)c(N)cc2c(=O)c(C(=O)O)cn(C3CC3)c12 the MIC was 0.13 µg/mL (≈ 0.366 µM).

System: Staphylococcus aureus
Test: Antibacterial activity tested against Staphylococcus aureus Methicillin-and Ciprofloxacin resistants; Range is 1-2 ug/mL
Assay type: functional
Work on Cc1c(N2CCC(C)CC2)c(N)cc2c(=O)c(C(=O)O)cn(C3CC3)c12 yielded an MIC of 1 µg/mL (≈ 2.81 µM).

System: Staphylococcus epidermidis
Test: Antibacterial activity tested against Staphylococcus epidermidis CPHL A2
Assay type: functional
How it was run: as §1
In the case of Cc1c(N2CCC(C)CC2)c(N)cc2c(=O)c(C(=O)O)cn(C3CC3)c12, the MIC is reported as 0.125 µg/mL (≈ 0.352 µM). Cc1c(N2CCOCC2)c(N)cc2c(=O)c(C(=O)O)cn(C3CC3)c12 showed an MIC of 0.25 µg/mL (≈ 0.728 µM).

System: not listed separately
Test: Geometric mean of antibacterial activity (Gram -ve bacteria) of the compound
Assay type: functional
How it was run: as §2
Compound Cc1c(N2CCC(C)CC2)c(N)cc2c(=O)c(C(=O)O)cn(C3CC3)c12 has a Geometric mean of 0.268. Work on Cc1c(N2CCOCC2)c(N)cc2c(=O)c(C(=O)O)cn(C3CC3)c12 yielded a Geometric mean of 0.189.

System: Escherichia coli
Test: Antibacterial activity tested against Escherichia coli ISF 432
Assay type: functional
How it was run: as §1
For Cc1c(N2CCC(C)CC2)c(N)cc2c(=O)c(C(=O)O)cn(C3CC3)c12, the MIC was 0.03 µg/mL (≈ 0.0844 µM). Work on Cc1c(N2CCOCC2)c(N)cc2c(=O)c(C(=O)O)cn(C3CC3)c12 yielded an MIC of 0.03 µg/mL (≈ 0.0874 µM).

System: Shigella
Test: Antibacterial activity tested against Shigella enteritidis
Assay type: functional
How it was run: as §1
Work on Cc1c(N2CCC(C)CC2)c(N)cc2c(=O)c(C(=O)O)cn(C3CC3)c12 yielded an MIC of 0.5 µg/mL (≈ 1.41 µM). With Cc1c(N2CCOCC2)c(N)cc2c(=O)c(C(=O)O)cn(C3CC3)c12 the MIC was 0.125 µg/mL (≈ 0.364 µM).

System: Staphylococcus epidermidis
Test: Antibacterial activity tested against Staphylococcus epidermidis HCF Berset C
Assay type: functional
How it was run: as §1
For Cc1c(N2CCC(C)CC2)c(N)cc2c(=O)c(C(=O)O)cn(C3CC3)c12, the MIC was 0.125 µg/mL (≈ 0.352 µM). Compound Cc1c(N2CCOCC2)c(N)cc2c(=O)c(C(=O)O)cn(C3CC3)c12 has an MIC of 0.125 µg/mL (≈ 0.364 µM).

System: Enterococcus faecalis
Test: Antibacterial activity tested against Streptococcus faecalis LEP Br
Assay type: functional
How it was run: as §1
Work on Cc1c(N2CCC(C)CC2)c(N)cc2c(=O)c(C(=O)O)cn(C3CC3)c12 yielded an MIC of 0.5 µg/mL (≈ 1.41 µM). Compound Cc1c(N2CCOCC2)c(N)cc2c(=O)c(C(=O)O)cn(C3CC3)c12 has an MIC of 1 µg/mL (≈ 2.91 µM).

System: Staphylococcus aureus
Test: Antibacterial activity tested against Staphylococcus aureus Methicillin-and Ciprofloxacin resistants; Range is 4-8 ug/mL
Assay type: functional
Cc1c(N2CCOCC2)c(N)cc2c(=O)c(C(=O)O)cn(C3CC3)c12 showed an MIC of 4 µg/mL (≈ 11.6 µM).
